# Screening data as filed in PubChem.
# NS3 helicase inh = HCV NS3 helicase inhibition. NS3 helicase DNA unwinding, Cy5 molecular beacon fluorescence. inhibition, % at 10.9 µM. hit rate 0.56% among 290,000;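 active = inhibition above the mean of all tested compounds plus 3 SD, set per campaign, cut at about 35% in these data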;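 also: 0% = DMSO wells and 100% = thioflavine S control wells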
#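 Measured by: Cy5 fluorescence, 0 and 60 min reads / Assay system: NS3 helicase fragment of HCV / Control set: low DMSO, high thioflavine S at 110 µM / Times: 1 h reaction at 25 °C, ATP-initiated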
# T cruzi inh = blocks replication of Trypanosoma cruzi; T. cruzi beta-gal in NIH3T3, luminescence, 90 h; inhibition, % (concentration not given with the values); hit rate 1.4% among 300,000;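 active = mean inhibition across valid replicates above about 55%, limit read from the data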;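 also: signal also drops with host cell toxicity which is not excluded here; 0% = plate median of DMSO wells and 100% = zero luminescence signal; higher percent means less beta-gal luminescence so fewer parasites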
#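 Test system: β-gal T. cruzi (Tulahuen C4) inside NIH/3T3 cells / Quantity: 5,000 cells/well / Measured by: luminescence from GalScreen with 0.05% NP40, read after 60 min / Medium: DMEM plus 2% FBS / Measure: parasite load inhibition, % / Reagent: Tulahuen C4 trypomastigotes, 5000/well / Schedule: co-culture of at least 90 h after 3 h attachment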
# MEKK2mut PB1 HTS = signal of MEK5 binding to mutant human MEKK2 PB1 domain; bead flow cytometry, Alexa488-MEK5 binding to MEKK2 mutant; percent response, % at 10 µM; hit rate 0.35% among 290,000; in the data active = percent response above about 24%, passing the limit was not always enough
# MEKK2wt PB1 HTS = raises or lowers MEK5 binding to wildtype human MEKK2 PB1 domain; Q9Y2U5; bead flow cytometry, Alexa488-MEK5 binding to MEKK2 WT; actives lie on both sides; binding response (% of control), % at 10 µM; hit rate 1.1% among 290,000; AID 1531; in the data active = binding response below about 67% or above about 130%
# FID counter = counter-screen for HCV NS3 helicase inhibitors: DNA intercalator displacement. DNA fluorescent intercalator displacement, fluorescence. AID 1845. hit rate 0.17% among 290,000. inhibition, % at 7.9 µM; in the data active = inhibition above about 37%;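 also: 0% = vehicle and 100% = reference compound; higher means more ethidium bromide displaced from hairpin DNA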
# MEKK3 PB1 HTS = raises or lowers MEK5 binding to the human MEKK3 PB1 domain | AID 1529 | hit rate 1.4% among 290,000 | bead-based flow cytometry, Alexa488-MEK5 binding to MEKK3; actives lie on both sides; 0 = blocked by unlabeled MEK5, 100 = vehicle | binding response (% of control), % at 10 µM;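 active = binding response more than 3 SD above or below the average of its plate-row segment, actives on both sides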;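 also: Alexa488 bead fluorescence after subtracting the streptavidin-only scavenger bead signal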
# Target sequence (Q99759 whole entry, looked up, the tested form may be a part): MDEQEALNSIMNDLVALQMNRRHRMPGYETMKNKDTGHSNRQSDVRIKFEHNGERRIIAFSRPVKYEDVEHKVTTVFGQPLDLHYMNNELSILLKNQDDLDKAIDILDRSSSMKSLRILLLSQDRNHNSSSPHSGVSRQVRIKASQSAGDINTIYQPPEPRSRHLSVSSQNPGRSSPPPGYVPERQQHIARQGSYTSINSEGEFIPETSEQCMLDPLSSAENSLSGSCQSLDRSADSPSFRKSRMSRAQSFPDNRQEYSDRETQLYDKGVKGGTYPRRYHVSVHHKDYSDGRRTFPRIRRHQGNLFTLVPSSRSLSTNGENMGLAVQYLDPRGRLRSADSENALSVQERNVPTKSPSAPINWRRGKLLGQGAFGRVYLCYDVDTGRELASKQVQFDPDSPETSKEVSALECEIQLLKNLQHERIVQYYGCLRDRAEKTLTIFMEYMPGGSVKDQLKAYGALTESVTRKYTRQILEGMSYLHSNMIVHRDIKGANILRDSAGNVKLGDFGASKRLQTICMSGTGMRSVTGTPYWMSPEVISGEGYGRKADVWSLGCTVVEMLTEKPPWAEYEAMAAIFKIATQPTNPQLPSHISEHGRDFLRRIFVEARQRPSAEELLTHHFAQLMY
# * hit, by the source's call; x = no result given. Hits are enriched below; roughly 4.1% of the tested compounds scored in any of these assays.
SMILES,NS3 helicase inh,T cruzi inh,MEKK2mut PB1 HTS,MEKK2wt PB1 HTS,FID counter,MEKK3 PB1 HTS
CC(=O)Nc1ccc(S(=O)(=O)NC2CC(=O)N(c3ccc(C)c(C)c3)C2)cc1 (configuration not stated),x,-0.2,x,x,x,x
CCN(CC)P(=O)(Nc1ccccc1Br)c1ccc(N(C)C)cc1NC(=O)c1ccco1 (configuration not stated),-3.3,56.7*,-12.0,75.0,-13.6,99.0
CCN(CC)CCNCc1cc(Cl)ccc1OCc1ccccc1F,-16.7,-10.9,15.0,143.0,34.8,98.0
COc1ccc2sc(N(CCCN(C)C)C(=O)c3ccc(S(=O)(=O)N4CCc5ccccc5C4)cc3)nc2c1,x,57.2*,x,x,x,x
Cc1cc(C)c2c(=O)n(CC(=O)Nc3ccc(Br)c(C)c3)sc2n1,-12.0,39.6,0.0,99.0,-8.8,99.0
c1ccc(CSc2nc3ccccc3[nH]2)cc1,3.4,-1.1,-15.0,96.0,-3.1,93.0
COc1cccc2sc(=NC(=O)CS(=O)(=O)c3ccc(Cl)cc3)n(C)c12,x,60.2*,x,x,x,x
COc1ccc(CN(C)CC(=O)c2c(N)n(Cc3ccccc3)c(=O)n(C)c2=O)c(OC)c1,-28.5,58.8*,12.0,116.0,29.5,110.0
Cc1ccc(NC(=O)C2CCN(c3cnccn3)CC2)cc1,-0.1,63.0*,-4.0,97.0,-3.8,96.0
COc1ccc(N=Nc2n(C)c3ccccc3[n+]2C)cc1,7.9,63.8*,-15.0,90.0,0.2,87.0
O=C(Nc1ccc(S(=O)(=O)N2CCCC2)cc1)c1ccc(Br)o1,0.5,8.3,1.0,96.0,-14.8,97.0
Cn1nc2c3cc(F)ccc3n(Cc3ccc(F)cc3)cc-2c1=O,0.3,4.7,12.0,109.0,-17.1,107.0
O=c1cc(O)c2sc3nc(-c4cccnc4)cc(C(F)(F)F)c3c2[nH]1,28.8,-18.3,-1.0,99.0,-14.2,99.0
COCCn1c(=O)c2cc3c(=O)n(CCOC)c(=O)c3cc2c1=O,-4.4,0.8,3.0,99.0,1.9,102.0
Cc1ccc(Nc2nc(-c3cccnc3)cs2)cc1Cl,0.1,59.2*,5.0,107.0,-5.7,108.0
Cc1c([N+](=O)[O-])nnn1-c1cc(Cl)cc(Cl)c1,6.7,63.0*,-5.0,96.0,11.7,101.0
CCOc1ccc(NC(=O)CCC(=O)NNC(=O)c2ccc(Br)o2)cc1,-4.8,-4.7,-4.0,102.0,-9.9,102.0
O=C(Nc1nc2ccccc2n1CCOc1ccc(Cl)cc1)c1ccco1,-6.5,56.7*,5.0,110.0,-6.7,109.0
S=C(Nc1ccccc1)Nc1ccc(OCc2ccc(Cl)cc2Cl)cc1,-2.4,-14.9,-8.0,97.0,-0.7,98.0
O=C(NCCc1csc(-c2ccc(Cl)cc2)n1)c1ccco1,-4.7,20.8,-2.0,97.0,-26.3,98.0
O=C(Nc1nc2ccccc2n1Cc1ccc(Cl)cc1)c1ccco1,4.6,76.4*,3.0,100.0,-2.0,105.0
Cc1ccc(-c2cc3c(N=O)c4ccccc4c-3n[nH]2)cc1,7.7,19.8,-4.0,96.0,-2.6,104.0
N#Cc1c(N)n(Cc2ccccc2)c(=O)c2cc([N+](=O)[O-])ccc12,2.3,57.2*,7.0,96.0,23.1,97.0
COc1ccc(CCNC(=O)[C@H](C)N2C(=O)N3CCc4c([nH]c5ccccc45)[C@@]3(C)C2=O)cc1OC,-7.2,12.3,-1.0,99.0,-49.3,96.0
O=C(Nc1cc2c3c(c1)C1CCCC1CN3CC1CCCC21)c1ccccc1 (configuration not stated),-31.5,60.4*,3.0,103.0,1.8,106.0
SMILES,NS3 helicase inh,T cruzi inh,MEKK2mut PB1 HTS,MEKK2wt PB1 HTS,FID counter,MEKK3 PB1 HTS
Cc1cc(N2CCN(C)CC2)nc2ccc(NC(=S)NCCC(C)C)cc12,-48.9,57.4*,20.0,129.0,16.0,111.0
CCOCCCNC(=S)NCCNc1nc2c(C)cccc2cc1C#N,-14.2,55.4*,3.0,108.0,1.2,99.0
O=C(COC(=O)/C=C/c1ccc(OC(F)F)cc1)NC1CCCCCCC1,x,-2.5,x,x,x,x
O=C(O)/C=C/C(=O)Nc1ccc(OC(F)F)cc1,-6.6,-7.7,3.0,109.0,1.5,107.0
Cn1c(SCc2ccccc2)nnc1-c1ccncc1,-3.0,10.1,-3.0,96.0,-4.6,97.0
CCOC(=O)N1CCN(S(=O)(=O)c2ccc(C(=O)N(CCCN(C)C)c3nc4cc(OC)ccc4s3)cc2)CC1,x,68.4*,x,x,x,x
O=[N+]([O-])c1ccc(C[n+]2cccc3ccc4cccnc4c32)cc1,3.5,-4.3,5.0,112.0,10.5,104.0
CC(=O)Nc1ccc(NC2CCCCC2NS(=O)(=O)c2ccc(Cl)cc2)cc1 (configuration not stated),4.5,-4.5,13.0,103.0,-15.8,105.0
O=C(Nc1ccnn1C1CCN(Cc2c[nH]c3ccccc23)CC1)c1ccccc1,-66.7,16.4,21.0,135.0*,10.3,105.0
CC(=O)c1cccc(NC(=O)/C=C/c2ccc([N+](=O)[O-])s2)c1,1.4,55.9*,-1.0,107.0,-6.6,112.0
CC(=O)/C=C1\N(C)c2ccc(C)cc2C1(C)C,-0.2,66.1*,-9.0,85.0,-5.2,95.0
COc1ccc(C(CNC(=O)c2ccc(S(=O)(=O)Nc3ccc(F)cc3)cc2)N(C)C)cc1 (configuration not stated),-55.5,2.2,31.0*,119.0,9.8,108.0
O=C(C1=C[C@@H](c2ccc3c(c2)OCO3)C[C@@H](OCCCCO)O1)N1CCN(Cc2ccc3c(c2)OCO3)CC1,-6.2,2.9,5.0,103.0,-27.9,107.0
O=C(Nc1ccc(F)c(Cl)c1)C1CCCN(c2cnccn2)C1 (configuration not stated),-2.4,60.8*,4.0,98.0,-3.8,96.0
Cc1ccc2nc(N(CCCN(C)C)C(=O)c3ccc(S(=O)(=O)N(C)C)cc3)sc2c1,-9.1,52.7,0.0,102.0,7.4,94.0
CC(C)(C)CC(=O)Nc1nn[nH]n1,8.6,-10.6,-3.0,91.0,3.0,87.0
O=C(COC(=O)c1n[nH]c(=O)c2ccccc12)c1ccccc1,7.8,-9.0,0.0,99.0,-6.8,97.0
CN(C)CCCNS(=O)(=O)c1ccc(N2CCC(c3ccc(Cl)cc3)=N2)cc1,-18.7,72.4*,22.0,162.0*,37.1*,99.0
Cc1ccc2nc(N(CCCN(C)C)C(=O)c3ccc(S(=O)(=O)N4CCOCC4)cc3)sc2c1,-67.9,59.7*,10.0,116.0,24.5,100.0
O=C(CSc1nnc(-c2c[nH]c3ccccc23)o1)N(Cc1ccccc1)c1ccc(F)cc1,-9.3,54.6*,5.0,108.0,-10.0,107.0
CCN(CC)CCCOC(=O)c1ccc(OC)cc1O,0.8,83.9*,-2.0,100.0,0.7,100.0
O=C1c2cccc3c(Nc4ccccc4Cl)c([N+](=O)[O-])cc(c23)C(=O)N1CCO,-0.9,59.3*,-4.0,93.0,1.4,100.0
Cc1cc(C)c2c(=O)n(CC(=O)Nc3cccc(Cl)c3C)sc2n1,-2.7,57.6*,-1.0,103.0,-9.7,102.0
